Here are results for two compounds from paper PMC12124217 (RSC Medicinal Chemistry, 2025).

SMILES strings stand for the structures.

The conditions of data set [1]: advertised; ref Millipore Sigma; cited from earlier work.
In another data set the test system is MDA-MB-468 (EGFR+) cells. Nature of the data set: MTT cell viability assay. The format is cell-based. The following applies: neat CD, up to concentrations as high as 100 μM. A digest of the protocol:
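MDA-MB-468 cells were treated with test compound alone or as cyclodextrin complexes, then read out by MTT. Complex stocks were made by shake-flask and passed through a 0.45 μm filter. […] Values are the mean of 10 replicates ± standard deviation.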

A short description of data set [2]: Phase-solubility study of tcyDTDO with BCD. It counts as physicochemical. The following applies: BCD with saturated tcyDTDO, 25.0 °C.
The conditions of data set [3]: cited from earlier work.

As for `CC(O)COC[C@H]1O[C@@H]2O[C@H]3[C@H](O)[C@@H](O)[C@@H](O[C@H]4[C@H](O)[C@@H](O)[C@@H](O[C@H]5[C@H](O)[C@@H](O)[C@@H](O[C@H]6[C@H](O)[C@@H](O)[C@@H](O[C@H]7[C@H](O)[C@@H](O)[C@@H](O[C@H]8[C@H](O)[C@@H](O)[C@@H](O[C@H]1[C@H](O)[C@H]2O)O[C@@H]8COCC(C)O)O[C@@H]7COCC(C)O)O[C@@H]6COCC(C)O)O[C@@H]5COCC(C)O)O[C@@H]4COCC(C)O)O[C@@H]3COCC(C)O` (stereo partly drawn) [HPB, 2-hydroxypropyl-beta-cyclodextrin], the Solubility in water entry in data set [1] is on record as “roughly 45 g per 100 mL”. The “Effect on cell viability” value in the data set on MDA-MB-468 (EGFR+) cells is “did not have any significant adverse effect on cell viability”.
Consider `OC[C@H]1O[C@@H]2O[C@H]3[C@H](O)[C@@H](O)[C@@H](O[C@H]4[C@H](O)[C@@H](O)[C@@H](O[C@H]5[C@H](O)[C@@H](O)[C@@H](O[C@H]6[C@H](O)[C@@H](O)[C@@H](O[C@H]7[C@H](O)[C@@H](O)[C@@H](O[C@H]8[C@H](O)[C@@H](O)[C@@H](O[C@H]1[C@H](O)[C@H]2O)O[C@@H]8CO)O[C@@H]7CO)O[C@@H]6CO)O[C@@H]5CO)O[C@@H]4CO)O[C@@H]3CO` [BCD, beta-cyclodextrin], for which the “Highest achievable concentration of CD in solution” value in data set [2] is reported as 4.43 mM. The “Cavity volume, literature” value in data set [3] is on record as 262 Å^3. Also, the “Effect on cell viability” value in the data set with MDA-MB-468 (EGFR+) cells is reported as “did not have any significant adverse effect on cell viability”.
